From ChEMBL document CHEMBL4402595, “Discovery of Orally Bioavailable Chromone Derivatives as Potent and Selective BRD4 Inhibitors: Scaffold Hopping, Optimization, and Pharmacological Evaluation” (J Med Chem, 2020) come the findings set out here.

The subject of series [1] is Mus musculus. Briefly: Antiinflammatory activity in C57BL6/J mouse model of TLR3-induced acute airway inflammation assessed as inhibition of elevated CIG5 gene expression in lung at 10 mg/kg, po pre-treated 1 day before poly(I:C) stimulation followed by compound re-dosing at 10 mg/kg, po before another poly(I:C) stimulation and measured after 1 day post last poly(I:C) stimulation. It is filed as functional, organism-based. In a few lines: (§1)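 Male C57BL/6J mice, 12 weeks old, 5 per group, dosed 10 mg/kg one day before challenge and again immediately before intranasal poly(I:C) (300 μg in 50 μL PBS). Controls were vehicle alone and poly(I:C) alone. Lungs were taken 1 day later. Gene expression in lung tissue was measured by qRT-PCR, normalized to PPIA.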

For series [2], the system named is Mus musculus. Briefly: Antiinflammatory activity in C57BL6/J mouse model of TLR3-induced acute airway inflammation assessed as inhibition of elevated ISG54 gene expression in lung at 10 mg/kg, ip pre-treated 1 day before poly(I:C) stimulation followed by compound re-dosing at 10 mg/kg, ip before another poly(I:C) stimulation and measured after 1 day post last poly(I:C) stimulation. It is filed as functional, organism-based. The procedure, abridged:
as §1

Series [3] can be described thus: Oral bioavailability in Sprague-Dawley rat at 20 mg/kg measured after 2 to 26 hrs. The note with it: in vivo. It is filed as ADME, organism-based. The procedure, abridged:
(§2)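 Male Sprague-Dawley rats received a single dose either intravenously (10 mg/kg) or orally. Plasma concentration–time curves were followed after each route. Total clearance (CL) came from the i.v. arm, and oral bioavailability (F) was derived by comparing the p.o. and i.v. profiles.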

The nature of series [4]: Half life in Sprague-Dawley rat at 20 mg/kg, po measured after 2 to 26 hrs. It counts as ADME, organism-based. The note with it: in vivo.
For series [5], the system named is Mus musculus. Briefly: Antiinflammatory activity in C57BL6/J mouse model of TLR3-induced acute airway inflammation assessed as inhibition of elevated IL-6 levels in BALF at 10 mg/kg, ip pre-treated 1 day before poly(I:C) stimulation followed by compound re-dosing at 10 mg/kg, ip before another poly(I:C) stimulation and measured after 1 day post last poly(I:C) stimulation by cytokine Bio-Plex assay. It is filed as functional, organism-based. The procedure, abridged:
(§3)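 Male C57BL/6J mice, 12 weeks old, 5 per group, dosed 10 mg/kg the day before and again immediately before intranasal poly(I:C) (300 μg in 50 μL PBS). BALF was collected 1 day later by two 1 mL PBS lavages and centrifuged at 800 × g for 5 min at 4 °C. Supernatant cytokines were measured by multiplex bead immunoassay against recombinant standards in triplicate.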

Series [6] deals with Mus musculus. Briefly: Antiinflammatory activity in C57BL6/J mouse model of TLR3-induced acute airway inflammation assessed as inhibition of elevated IL6 gene expression in lung at 10 mg/kg, ip pre-treated 1 day before poly(I:C) stimulation followed by compound re-dosing at 10 mg/kg, ip before another poly(I:C) stimulation and measured after 1 day post last poly(I:C) stimulation. It is filed as functional, organism-based. The procedure, abridged:
as §1

The test system of series [7] is Mus musculus. Briefly: Antiinflammatory activity in C57BL6/J mouse model of TLR3-induced acute airway inflammation assessed as inhibition of neutrophilic inflammation around small and medium-sized airways at 10 mg/kg, ip pre-treated 1 day before poly(I:C) stimulation followed by compound re-dosing at 10 mg/kg, ip before another poly(I:C) stimulation and measured after 1 day post last poly(I:C) stimulation by …. It is filed as functional.

For series [8], the system named is Mus musculus. Briefly: Antiinflammatory activity in C57BL6/J mouse model of TLR3-induced acute airway inflammation assessed as inhibition of elevated MCP1 levels in BALF at 10 mg/kg, po pre-treated 1 day before poly(I:C) stimulation followed by compound re-dosing at 10 mg/kg, po before another poly(I:C) stimulation and measured after 1 day post last poly(I:C) stimulation by cytokine Bio-Plex assay. It is filed as functional, organism-based. The procedure, abridged: as §3

Series [9] is described as follows: Half life in Sprague-Dawley rat at 10 mg/kg, iv measured after 2 to 26 hrs. The note with it: in vivo. It is filed as ADME, organism-based.
The subject of series [10] is Mus musculus. Briefly: Antiinflammatory activity in C57BL6/J mouse model of TLR3-induced acute airway inflammation assessed as inhibition of elevated MCP1 levels in BALF at 10 mg/kg, ip pre-treated 1 day before poly(I:C) stimulation followed by compound re-dosing at 10 mg/kg, ip before another poly(I:C) stimulation and measured after 1 day post last poly(I:C) stimulation by cytokine Bio-Plex assay. It counts as functional, organism-based. In a few lines:
as §3

In series [11] the test system is Mus musculus. Briefly: Antiinflammatory activity in C57BL6/J mouse model of TLR3-induced acute airway inflammation assessed as inhibition of elevated neutrophils in BALF at 10 mg/kg, po pre-treated 1 day before poly(I:C) stimulation followed by compound re-dosing at 10 mg/kg, po before another poly(I:C) stimulation and measured after 1 day post last poly(I:C) stimulation. It counts as functional, organism-based. The procedure, abridged:
(§4)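 Male C57BL/6J mice, 12 weeks old, 5 per group, dosed 10 mg/kg one day before and again immediately before intranasal poly(I:C) (300 μg/50 μL PBS). BALF was collected 1 day later. Total viable cells were counted by trypan blue with a hemocytometer. Neutrophils were counted as a differential of 300 cells on Wright-Giemsa stained cytospins.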

The test system of series [12] is Mus musculus. Briefly: Antiinflammatory activity in C57BL6/J mouse model of TLR3-induced acute airway inflammation assessed as inhibition of elevated KC levels in BALF at 10 mg/kg, po pre-treated 1 day before poly(I:C) stimulation followed by compound re-dosing at 10 mg/kg, po before another poly(I:C) stimulation and measured after 1 day post last poly(I:C) stimulation by cytokine Bio-Plex assay. It is filed as functional, organism-based. The procedure, abridged: as §3

Series [13] relates to Mus musculus. Briefly: Antiinflammatory activity in C57BL6/J mouse model of TLR3-induced acute airway inflammation assessed as inhibition of elevated neutrophils in BALF at 10 mg/kg, ip pre-treated 1 day before poly(I:C) stimulation followed by compound re-dosing at 10 mg/kg, ip before another poly(I:C) stimulation and measured after 1 day post last poly(I:C) stimulation. It is filed as functional, organism-based. The procedure, abridged:
as §4

Series [14] concerns Mus musculus. Briefly: Antiinflammatory activity in C57BL6/J mouse model of TLR3-induced acute airway inflammation assessed as inhibition of elevated KC gene expression in lung at 10 mg/kg, ip pre-treated 1 day before poly(I:C) stimulation followed by compound re-dosing at 10 mg/kg, ip before another poly(I:C) stimulation and measured after 1 day post last poly(I:C) stimulation. It counts as functional, organism-based. In a few lines: as §1

Series [15] has as its system Mus musculus. Briefly: Antiinflammatory activity in C57BL6/J mouse model of TLR3-induced acute airway inflammation assessed as inhibition of elevated CIG5 gene expression in lung at 10 mg/kg, ip pre-treated 1 day before poly(I:C) stimulation followed by compound re-dosing at 10 mg/kg, ip before another poly(I:C) stimulation and measured after 1 day post last poly(I:C) stimulation. It counts as functional, organism-based. In a few lines: as §1

The subject of series [16] is Mus musculus. Briefly: Antiinflammatory activity in C57BL6/J mouse model of TLR3-induced acute airway inflammation assessed as inhibition of neutrophilic inflammation around small and medium-sized airways at 10 mg/kg, po pre-treated 1 day before poly(I:C) stimulation followed by compound re-dosing at 10 mg/kg, po before another poly(I:C) stimulation and measured after 1 day post last poly(I:C) stimulation by …. It is filed as functional.

Series [17] deals with Mus musculus. Briefly: Antiinflammatory activity in C57BL6/J mouse model of TLR3-induced acute airway inflammation assessed as inhibition of elevated RANTES levels in BALF at 10 mg/kg, ip pre-treated 1 day before poly(I:C) stimulation followed by compound re-dosing at 10 mg/kg, ip before another poly(I:C) stimulation and measured after 1 day post last poly(I:C) stimulation by cytokine Bio-Plex assay. It is filed as functional, organism-based. The procedure, abridged:
as §3

Series [18] is described as follows: AUC (0 to t) in Sprague-Dawley rat at 20 mg/kg, po measured after 2 to 26 hrs. It is filed as ADME, organism-based. Particulars: in vivo.
Series [19] in a line: Total clearance in Sprague-Dawley rat at 10 mg/kg, iv measured after 2 to 26 hrs. It counts as ADME, organism-based. Particulars: in vivo. In a few lines: as §2
The subject of series [20] is Mus musculus. Briefly: Antiinflammatory activity in C57BL6/J mouse model of TLR3-induced acute airway inflammation assessed as inhibition of elevated RANTES levels in BALF at 10 mg/kg, po pre-treated 1 day before poly(I:C) stimulation followed by compound re-dosing at 10 mg/kg, po before another poly(I:C) stimulation and measured after 1 day post last poly(I:C) stimulation by cytokine Bio-Plex assay. It is filed as functional, organism-based. In a few lines: as §3

Active and inactive are the calls of the source. The calls are words filed in the database; no cut-off is given here.

`COc1cc(OC)c2c(=O)cc(-c3cc(C)c(OC[C@H](O)CN4CCCCC4)c(C)c3)oc2c1`: the inhibition entry in series [1], in [2], in [5], in series [6], in [8] and in series [10] was “Active” throughout. Besides, the inhibition result in series [11], in series [12], in series [13], in series [14], in series [15] and in [17] was “Active” throughout. Also, the inhibition entry in series [20] was “Active”. Besides, the F in series [3] is given as 38.2%. The half-life (in general, the time in which the quantity being followed falls by half) in series [4] was 2.4 h; in [9], 3.5 h. The inhibition in vivo at 10 mg/kg in [7] and in series [16] was 100% in each case. In addition, in series [18], the AUC(0-t) (in general, the area under the concentration-time curve up to a stated or last time point) turned out to be 5170 ng·h/mL. Further, the clearance – broadly, the rate of elimination divided by the concentration – in [19] was 24.7 mL/min/kg.

Consider `COc1cc(OC)c2c(=O)cc(-c3cc(C)c(OC[C@H](O)CN4CCN(C)CC4)c(C)c3)oc2c1`, for which the inhibition result in series [1], in [2], in series [5], in series [6], in series [8] and in series [10] was “Active” in each case. For the same molecule, the inhibition result in series [11], in series [12], in [13], in series [14], in series [15] and in [17] was “Active” throughout. Also, the inhibition entry in series [20] was “Active”. The F in series [3] came to 35.3%. Moreover, the figures for the half-life in [4] and in [9] were 2.8 h and 4.1 h, respectively. The inhibition in vivo at 10 mg/kg in series [7] and in series [16] was 100% throughout. The molecule also came in with an AUC(0-t) in [18] of 4970 ng·h/mL. The molecule further showed a clearance in series [19] of 24.7 mL/min/kg.
